Laboratory results as given in ChEMBL document CHEMBL3872205, “Design, synthesis and evaluation of novel potent angiotensin II receptor 1 antagonists” (Eur J Med Chem, 2016).

Key:
[1] = Displacement of 125I-Ang2 from AT1 receptor in SPF Sprague-Dawley rat vascular smooth muscle cell membranes after 150 mins by gamma counting method
Procedure, shortened: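 Primary aortic VSMCs from SPF Sprague-Dawley rats, obtained by explant culture in DMEM/10% FBS and identified by SM α-actin staining; passages 3–6. Whole cells (10^6/well) incubated with 125I-Ang II (diluted to 0.2 nM) and compound at final 10^-12–10^-6 M, 4 °C for 150 min. Washed, lysed in 0.1 M NaOH, γ-counted. IC50 from nonlinear fit of competition curves.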

[2] = system: Rattus norvegicus; assay: Antihypertensive activity in spontaneous hypertensive rat model assessed as reduction in mean blood pressure at 15 mg/kg, po after 4 hrs; type: functional
Procedure, shortened: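 Male SHRs (250 ± 20 g) were randomized, 6 per group. Compound was suspended in 0.5% sodium carboxymethyl cellulose and given orally; vehicle-only negative control. Mean blood pressure was calculated as (SBP − DBP)/3 + DBP from systolic and diastolic readings over the time course. Data are mean ± SD, with p < 0.05 taken as significant.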

[3] = AUC (0 to infinity) in Wistar rat plasma at 30 mg/kg, po by HPLC analysis; type: ADME, organism-based; design: dose 30 mg/kg, route oral, time infinity
Procedure, shortened: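 Male Wistar rats (180 ± 20 g, n = 6 per group) got one oral dose. Heparinized blood was taken by retro-orbital puncture before dosing and at 0.5–72 h. Plasma was spun at 4000 × g, 4 °C, 10 min, spiked with internal standard and protein-precipitated with acetonitrile. Analysis was reverse-phase C18 HPLC (0.02 mol/L KH2PO4 55%/acetonitrile 45%, 1.0 mL/min). Calibration used 0.1–10 µg/mL, peak-height ratio, weighting concentration^-2.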

[4] = MRT (0 to 72 hrs) in Wistar rat plasma at 30 mg/kg, po by HPLC analysis; type: ADME, organism-based
Procedure, shortened: (§1)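 Male Wistar rats (180 ± 20 g), 6 per dose group, each given a single oral dose. Blood was drawn by retro-orbital puncture into heparin at predose and at 0.5, 1, 2, 4, 6, 8, 12, 24, 48 and 72 h, then spun at 4000 × g and 4 °C. Plasma with internal standard was acetonitrile-precipitated, filtered and run on reverse-phase C18 HPLC (0.02 mol/L KH2PO4 55% / acetonitrile 45%, 1.0 mL/min). Calibration standards were 0.1–10 µg/mL, fitted by peak-height ratio with 1/conc² weighting.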

[5] = Half life in Wistar rat plasma at 15 mg/kg, po by HPLC analysis; type: ADME, organism-based
[6] = Tmax in Wistar rat plasma at 10 mg/kg, po by HPLC analysis; type: ADME, organism-based; procedure, shortened: as §1
[7] = Cmax in Wistar rat plasma at 10 mg/kg, po by HPLC analysis; type: ADME, organism-based; design: dose 10 mg/kg, route oral
[8] = AUC (0 to 72 hrs) in Wistar rat Heart at 10 mg/kg, po by HPLC analysis; type: ADME, organism-based; design: time < 72 hr, dose 10 mg/kg, route oral
Procedure, shortened: (§2)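 Wistar rats (180 ± 20 g) were dosed orally at 10, 15 or 30 mg/kg. Heart, liver, spleen, lung, kidney and brain were collected at 0–72 h (n = 6 per point). Tissue was rinsed, blotted and homogenized in saline (0.25 g/1 mL), then spun at 10,000 × g. Supernatant was methanol-extracted, dried under nitrogen at 50 °C, reconstituted in methanol and run on C18 HPLC (acetonitrile 60%/water 40%, 1.0 mL/min).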

[9] = MRT (0 to 72 hrs) in Wistar rat Heart at 15 mg/kg, po by HPLC analysis; type: ADME, organism-based
Procedure, shortened: (§3)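 Tissue distribution in male Wistar rats given oral 10, 15 or 30 mg/kg; heart, liver, spleen, lung, kidney and brain collected predose and 0.5–72 h post-dose (n = 6 per time). Tissue rinsed in saline, homogenised 0.25 g/1 mL saline, methanol extraction, dried under nitrogen, reconstituted in methanol. Analysis by reverse-phase C18 HPLC, acetonitrile/water 60:40, 1.0 mL/min, ambient temperature.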

[10] = Half life in Wistar rat Heart at 30 mg/kg, po by HPLC analysis; type: ADME, organism-based; procedure, shortened: as §3
[11] = AUC (0 to infinity) in Wistar rat liver at 30 mg/kg, po by HPLC analysis; type: ADME, organism-based; design: dose 30 mg/kg, time infinity, route oral; procedure, shortened: as §2
[12] = MRT (0 to infinity) in Wistar rat liver at 10 mg/kg, po by HPLC analysis; type: ADME, organism-based
Procedure, shortened: (§4)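 Male Wistar rats (180 ± 20 g) received a single oral dose of 10, 15 or 30 mg/kg. Tissues were collected at 0, 0.5, 1, 2, 4, 6, 8, 12, 24, 48 and 72 h (n = 6 per point). Samples of 0.25 g were rinsed, then homogenized in saline (0.25 g/1 mL) and centrifuged at 10,000 × g. Supernatant was methanol-extracted, dried under nitrogen at 50 °C and reconstituted in methanol. Analysis was by C18 HPLC (acetonitrile 60% / water 40%, 1.0 mL/min).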

[13] = Half life in Wistar rat liver at 30 mg/kg, po by HPLC analysis; type: ADME, organism-based; procedure, shortened: as §3
[14] = Tmax in Wistar rat liver at 30 mg/kg, po by HPLC analysis; type: ADME, organism-based; procedure, shortened: as §4
[15] = Cmax in Wistar rat liver at 10 mg/kg, po by HPLC analysis; type: ADME, organism-based; design: dose 10 mg/kg, route oral; procedure, shortened: as §3
[16] = Cmax in Wistar rat liver at 30 mg/kg, po by HPLC analysis; type: ADME, organism-based; design: dose 30 mg/kg, route oral; procedure, shortened: as §3
[17] = AUC (0 to infinity) in Wistar rat spleen at 30 mg/kg, po by HPLC analysis; type: ADME, organism-based; design: dose 30 mg/kg, route oral, time infinity; procedure, shortened: as §2
[18] = MRT (0 to infinity) in Wistar rat spleen at 15 mg/kg, po by HPLC analysis; type: ADME, organism-based; procedure, shortened: as §4
[19] = Half life in Wistar rat spleen at 10 mg/kg, po by HPLC analysis; type: ADME, organism-based; procedure, shortened: as §3
[20] = Cmax in Wistar rat spleen at 10 mg/kg, po by HPLC analysis; type: ADME, organism-based; design: dose 10 mg/kg, route oral; procedure, shortened: as §3
[21] = AUC (0 to 72 hrs) in Wistar rat lung at 15 mg/kg, po by HPLC analysis; type: ADME, organism-based; design: dose 15 mg/kg, time < 72 hr, route oral; procedure, shortened: as §2
[22] = Tmax in Wistar rat lung at 30 mg/kg, po by HPLC analysis; type: ADME, organism-based; procedure, shortened: as §4
[23] = AUC (0 to 72 hrs) in Wistar rat kidney at 15 mg/kg, po by HPLC analysis; type: ADME, organism-based; design: dose 15 mg/kg, time < 72 hr, route oral; procedure, shortened: as §2
[24] = AUC (0 to infinity) in Wistar rat kidney at 10 mg/kg, po by HPLC analysis; type: ADME, organism-based; design: dose 10 mg/kg, time infinity, route oral; procedure, shortened: as §2
[25] = MRT (0 to 72 hrs) in Wistar rat kidney at 15 mg/kg, po by HPLC analysis; type: ADME, organism-based; procedure, shortened: as §3
[26] = Half life in Wistar rat kidney at 15 mg/kg, po by HPLC analysis; type: ADME, organism-based; procedure, shortened: as §3
[27] = AUC (0 to 72 hrs) in Wistar rat brain at 15 mg/kg, po by HPLC analysis; type: ADME, organism-based; design: dose 15 mg/kg, time < 72 hr, route oral; procedure, shortened: as §2
[28] = Tmax in Wistar rat brain at 30 mg/kg, po by HPLC analysis; type: ADME, organism-based; procedure, shortened: as §4
[29] = Cmax in Wistar rat brain at 10 mg/kg, po by HPLC analysis; type: ADME, organism-based; design: dose 10 mg/kg, route oral; procedure, shortened: as §2
[30] = Toxicity in ICR mouse assessed as mortality at 1875 mg/kg, ig after 2 weeks; type: organism-based; settings: in vivo, po
[31] = Toxicity in ICR mouse assessed as mortality at 2343.75 mg/kg, ig after 2 weeks; type: organism-based; settings: in vivo, po

In the case of `CCCCC1=NC2(CCCC2)C(=O)N1Cc1ccc2c(ccn2-c2ccccc2-c2nnn[nH]2)c1`, the IC50 [1] is reported as 1.26 nM, the Ki [1] is reported as 0.91 nM and the Activity [2] is reported as 40.62 mmHg. The AUC(0-inf) [3] was 88800 ng·h/mL, the MRT last [4] was 12.9 h and the half-life [5] was 542 min. It also gave a Tmax [6] of 5.67 h, a Cmax [7] of 856 ng/mL and an AUC(0-t) at 72 h [8] of 825 ng·h/mL. It also gave an MRT last [9] of 16.9 h, a half-life [10] of 1210 min and an AUC(0-inf) [11] of 15600 ng·h/mL. The MRT inf [12] was 3.58 h, the half-life [13] was 127 min and the Tmax [14] was 4 h. It also gave a Cmax [15] of 721 ng/mL, a Cmax [16] of 2000 ng/mL and an AUC(0-inf) [17] of 21000 ng·h/mL. The MRT inf [18] was 13.1 h, the half-life [19] was 1070 min and the Cmax [20] was 348 ng/mL. It also gave an AUC(0-t) at 72 h [21] of 1350 ng·h/mL, a Tmax [22] of 2 h and an AUC(0-t) at 72 h [23] of 5730 ng·h/mL. For the same compound, the AUC(0-inf) [24] was 10800 ng·h/mL, the MRT last [25] was 19.4 h and the half-life [26] was 1350 min. It also gave an AUC(0-t) at 72 h [27] of 1180 ng·h/mL, a Tmax [28] of 5.83 h and a Cmax [29] of 37.2 ng/mL. The mortality at 336 h [30] was 60% and the mortality at 336 h [31] was 80%.
